Only some compounds are listed: those with a hit (about 2.8% of all), similar ones and a draw of the others.
ABHD4 inh: inhibitors of mouse ABHD4 | purified mABHD4, FP-Rh probe fluorescence polarization | inhibition, % at 8.92 µM | 370,000 compounds, 0.54% hits;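 active = inhibition exceeding the mean over every tested compound plus 3 SD, cut at about 30% in these data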;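 note: 0% = plate median of compound wells and 100% = S159A mutant with DMSO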
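Test system: mABHD4 protein; Read-out basis: % inhibition; Incubation: 45 min + 60 min at 25 °C; Repeats: single replicate; Technique: fluorescence polarization with parallel and perpendicular emission, 525/598 nm; Compound: 8.92 µM, single dose; Benchmarks: full inhibition S159A mutant plus DMSO, zero as sample-well median.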
PAFAH1B3 FP inh: inhibitors of human PAFAH1B3; Q15102; recombinant PAFAH1B3, FP-rhodamine probe, fluorescence polarization; inhibition, % at 3.39 µM; 340,000 compounds, 0.28% hits; AID 492972;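 active = inhibition above the screen-wide average of all tested compounds plus 3 SD, cut at about 25% in these data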;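 note: 0% = enzyme with DMSO only and 100% = wells lacking PAFAH1B3 protein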
PAFAH2 inh: PAFAH2 (human) inhibition; inhibition, % at 3.39 µM; 340,000 compounds, 0.99% hits; recombinant PAFAH2, FP-rhodamine activity probe, fluorescence polarization; AID 492956;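 active = inhibition above the mean over all tested compounds plus 3 SD, cut at about 30% in these data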;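 note: inhibitors block probe labeling of enzyme so polarization drops; 0% = enzyme with DMSO and 100% = wells lacking PAFAH2 protein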
PAFAH1B2 FP inh: inhibitors of human PAFAH1B2. recombinant PAFAH1B2, FP-rhodamine activity probe, fluorescence polarization. inhibition, % at 3.39 µM. AID 492953. P68402. 340,000 compounds, 1.2% hits;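 active = inhibition above the mean of all tested compounds plus 3 SD, cut at about 24% in these data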;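 note: 0% = enzyme with DMSO and 100% = wells lacking PAFAH1B2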
pPAFAH inh: inhibitors of human plasma PAF acetylhydrolase (pPAFAH); AID 463082; recombinant pPAFAH, FP-rhodamine probe fluorescence polarization; Q13093; inhibition, % at 3.39 µM; 330,000 compounds, 1.5% hits;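 active = inhibition above the mean inhibition across the screen plus 3 SD, cut at about 25% in these data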;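 note: inhibitors block binding of the rhodamine activity-based probe so polarization drops; 0% = enzyme with DMSO and 100% = wells lacking pPAFAH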
HTRA1 inh: inhibitors of human serine peptidase HTRA1 | recombinant HTRA1, FP-rhodamine activity-based probe, fluorescence polarization | 340,000 compounds, 0.5% hits | inhibition, % at 5.96 µM | Q92743 | AID 504803; in the data active = inhibition above about 36%;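 note: 0% = enzyme with DMSO and 100% = wells lacking enzyme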
Target sequence (Q92743 whole entry, looked up): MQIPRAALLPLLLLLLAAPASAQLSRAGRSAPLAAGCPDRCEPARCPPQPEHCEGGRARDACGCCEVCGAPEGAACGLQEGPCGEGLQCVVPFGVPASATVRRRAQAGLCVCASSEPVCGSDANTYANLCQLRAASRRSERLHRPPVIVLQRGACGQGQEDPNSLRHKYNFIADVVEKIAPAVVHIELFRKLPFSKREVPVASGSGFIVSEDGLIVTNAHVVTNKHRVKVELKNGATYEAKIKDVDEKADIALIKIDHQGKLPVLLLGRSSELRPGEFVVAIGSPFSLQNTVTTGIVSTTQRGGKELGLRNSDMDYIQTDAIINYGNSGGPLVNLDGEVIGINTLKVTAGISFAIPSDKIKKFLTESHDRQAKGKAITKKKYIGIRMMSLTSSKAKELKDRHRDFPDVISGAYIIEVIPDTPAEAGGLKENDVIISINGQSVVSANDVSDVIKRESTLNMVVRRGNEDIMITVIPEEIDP
* hit, by the source's call; . = not tested or not shown.

SMILES	ABHD4 inh	PAFAH1B3 FP inh	PAFAH2 inh	PAFAH1B2 FP inh	pPAFAH inh	HTRA1 inh
O=C(Nc1cc(S(=O)(=O)N2CCCCC2)ccc1O)c1ccccc1NS(=O)(=O)c1ccc(F)c(F)c1	-4	-10	48*	43*	34*	-39
COc1ccc(NS(=O)(=O)c2ccc(C)c(C(=O)N(C)Cc3ccc(C)cc3)c2)cc1	3	9	7	-1	28*	-10
CC(=O)C[C@@H](O)CC(=O)[C@@H]1OC(=O)CCCCCCCc2ccccc21	-1	8	9	-1	0	3
Cc1ccc(C2(c3noc(CN4CCC(C(=O)N5CCOCC5)CC4)n3)CCCC2)cc1	0	3	-2	27*	8	-1
COC(=O)[C@]12C[C@H](CC(=O)NCCCN3CCCC3=O)C(=O)N(CCc3ccc(OC)c(OC)c3)C1=C[C@H](C(C)C)O[C@@H]2C1CC1	2	.	.	.	.	.
OCC[C@H]1C[C@H](O)[C@@H](O)[C@@]2(OCc3ccccc32)O1	16	-2	3	0	5	1
CCCCCCCCNS(=O)(=O)CC1NCc2cc(OC)ccc21 (stereo not drawn)	3	.	.	.	.	.
CS(=O)(=O)c1ccc2c(c1)sc1nc(=O)c(/C=C3/C=CC(=O)C(O)=C3)c(N)n12	15	28*	58*	53*	20	20
O=C(Nc1ccccc1)Nc1c(-c2ccc(F)cc2)nc2ncccn12	8	.	.	.	.	.
O=C(COC(=O)c1cccc(Br)c1)Nc1cccc(S(=O)(=O)N2CCCCC2)c1	-42	.	.	.	.	-51
C/C(=N\NC(=O)c1cccs1)c1ccc2c(c1)OCO2	1	.	.	.	28*	.
O=C(COC(=O)c1ccc(S(=O)(=O)N2CCOCC2)cc1)NC1CCCC1	-1	3	-2	2	5	2
CCOC(=O)/C=C/C(=O)OCC(=O)Nc1ccc(C)cc1	1	.	.	.	2	.
C[C@H](CO)N1C[C@H](C)[C@@H](CN(C)C(=O)Nc2ccc(C(F)(F)F)cc2)Oc2c(NS(=O)(=O)c3cccs3)cccc2C1=O	-9	2	2	25*	12	2
CC1CC(=O)c2c(cc3c(-c4c(O)cc(O)c5c(O)c6c(cc45)OC(C)CC6=O)c(O)cc(O)c3c2O)O1 (stereo not drawn)	.	76*	62*	53*	80*	78*
C[C@@H](O[Si](c1ccccc1)(c1ccccc1)C(C)(C)C)[C@H]1C(=O)N[C@H](Cc2cn(S(=O)(=O)c3ccccc3)c3ccccc23)C(=O)N1C	-8	.	.	.	.	.
CC1=C(C(=O)OCC(Br)(Br)Br)C(c2cccc([N+](=O)[O-])c2)NC(=O)N1CCCC(=O)O (stereo not drawn)	4	-7	-2	92*	-3	3
CCOC(=O)[C@@H]1c2[nH]c3ccccc3c2C[C@@]2(C(=O)OC)C=CCN12	-2	.	.	.	.	.
Cc1ccc(S(=O)(=O)N2CCCC(C(=O)Nc3c(C)n(C)n(-c4ccccc4)c3=O)C2)cc1C (stereo not drawn)	-5	.	.	.	.	.
CCOC(=O)C1C(C(=O)OCC)C1(c1ccccc1)c1ccccc1 (stereo not drawn)	-9	8	-6	29*	3	-4
COc1ccccc1-c1cc(-c2ccc(O)cc2)nc(N)c1C#N	-13	3	33*	6	30*	-31
O=C(O)C(C(=O)/C=C/c1ccco1)=C1SCCS1	7	4	12	6	24	5
CCCCC#Cc1ccc(C(=O)NNC(=O)Nc2ccccc2)o1	4	-3	-5	0	-1	1
CCN(Cc1ccccc1)C(=O)COc1cc(=O)n(CC)c2ccccc12	-5	2	4	7	6	-10
Cc1ccc(Nc2ccccc2)cc1	-2	18	-4	7	6	3
SMILES	ABHD4 inh	PAFAH1B3 FP inh	PAFAH2 inh	PAFAH1B2 FP inh	pPAFAH inh	HTRA1 inh
N#C/C(=C\c1cc2c(cc1Br)OCO2)c1ccc(C(=O)O)cc1	-10	6	5	33*	-5	0
CCOc1ccc(OCCC(=O)OCC(=O)N2CCN(S(=O)(=O)c3ccc(C)cc3)CC2)cc1	4	3	0	8	4	6
Cc1ccc(N/N=C(/Sc2nnnn2-c2ccccc2)C(=O)c2ccccc2)cc1	-1	-3	0	27*	2	2
O=C(CSc1nc2ccccc2s1)NCCOc1ccccc1	-11	4	-6	27*	12	-5
Nn1c(SCC(=O)Nc2nccs2)nnc1-c1cc(-c2ccccc2)n[nH]1	-66	.	.	.	.	.
c1ccn(-c2ccc(-c3noc(CCc4ccncc4)n3)cc2)c1	-5	.	.	.	.	.
COC(=O)Nc1ccc(S(=O)(=O)N2CCC(C(=O)N3CCC(C)CC3)CC2)cc1	-2	4	2	3	5	-3
CCCC[C@@H]1C(=O)N2N=Cc3ccccc3[C@H]2N2N=Cc3ccccc3[C@@H]12	-5	.	.	.	.	.
COc1ccc(OC)c(C(=O)CN2CCN(S(=O)(=O)c3ccc(Br)cc3)CC2)c1	-2	5	3	29*	7	2
COCCCNc1ncnc2ccc(C)cc12	10	1	4	3	25*	-1
C=C(C(=O)O)C1CCC2(C)CCCC(C)(O)C2C1 (stereo not drawn)	3	6	3	29*	2	0
CCCOc1ccccc1OCC(=O)N1CCN(S(=O)(=O)c2ccc(Cl)cc2)CC1	-5	-1	-4	25*	2	-1
O=C(CCc1ccc(O)cc1)c1c(O)cc(O)cc1O	-8	0	-11	31*	5	-6
CC(=O)c1ccc(OC(C)C)c(CSc2nc(O)cc(=O)[nH]2)c1	2	-4	7	4	28*	-6
CCNC(=O)C[C@H]1CC[C@H]2[C@@H](COc3ccc(NC(=O)c4ccc5c(c4)OCO5)cc3C(=O)N2C)O1	16	.	.	.	.	.
COCCNC(=O)CCc1ccc(S(=O)(=O)Nc2ccc(C)cc2)cc1	-6	-4	1	12	25*	-6
CCOC(=O)CSc1nnc(Cc2ccccc2)n1-c1ccc(C)cc1	-2	1	8	7	32*	-2
Nc1nnc(CC(=O)N/N=C/c2ccc([N+](=O)[O-])cc2)s1	3	9	6	6	10	13
O=C(CSc1ccc([N+](=O)[O-])cc1)c1ccccc1	2	0	2	1	.	1
CCOc1ccc(NS(=O)(=O)c2ccc(C(=O)N3CCN(c4ncccn4)CC3)cc2)cc1	-4	9	-6	4	27*	2
CC(=O)CC[C@H]1CC[C@]2(CCCN(C(=O)c3ccno3)C2)O1	0	.	.	.	.	.
CCCNC(=O)C1CCN(S(=O)(=O)c2ccc3c(c2)OCCO3)CC1	-1	5	2	8	0	3
COc1ccccc1-c1nnc2sc(COc3ccc(Cl)cc3)nn12	-11	-3	6	26*	1	-28
CCOC(=O)[C@@]12CCCC=C1N(CCc1ccc(Cl)cc1)C(=O)[C@H]2CC(=O)NCCc1ccccc1OC	-8	.	.	.	.	.
S=c1[nH]nc(-c2ccco2)n1/N=C/c1ccc(Cl)cc1Cl	6	6	18	15	31*	-3

Source: PubChem BioAssay (The Scripps Research Institute Molecular Screening Center)
